Experimental data from ChEMBL document CHEMBL6134795, “Mannich reaction mediated derivatization of chromones and their biological evaluations as putative multipotent ligands for the treatment of Alzheimer's disease” (RSC Med Chem, 2024).
Calls of active or inactive are those of the source. The calls are words filed in the database; no cut-off is given here.

What was measured:
[1] = test system: SH-SY5Y; experiment: Neuroprotective activity against 6-OHDA-induced cytotoxicity in human SH-SY5Y cells assessed as cell viability at 25 uM incubated for 24 hrs followed by exposure to 6-OHDA by MTT assay relative to control; format: functional; conditions: read-out: Activity
In short: (§1)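 SH-SY5Y cells treated with compound (1, 5, 25 μM) and challenged with 6-OHDA; cultured 24 h at 37 °C under humidified 5% CO2. Viability measured by MTT as formazan absorbance at 594 nm and expressed relative to control.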

[2] = biological target: T1, Amine oxidase [flavin-containing] B (Homo sapiens, UniProt P27338); experiment: Reversible inhibition of MAO-B (unknown origin) assessed as residual activity at 0.1 times IC50 incubated for 30 mins by dilution method relative to control; conditions: 0.5 h
T1 sequence (P27338 whole entry): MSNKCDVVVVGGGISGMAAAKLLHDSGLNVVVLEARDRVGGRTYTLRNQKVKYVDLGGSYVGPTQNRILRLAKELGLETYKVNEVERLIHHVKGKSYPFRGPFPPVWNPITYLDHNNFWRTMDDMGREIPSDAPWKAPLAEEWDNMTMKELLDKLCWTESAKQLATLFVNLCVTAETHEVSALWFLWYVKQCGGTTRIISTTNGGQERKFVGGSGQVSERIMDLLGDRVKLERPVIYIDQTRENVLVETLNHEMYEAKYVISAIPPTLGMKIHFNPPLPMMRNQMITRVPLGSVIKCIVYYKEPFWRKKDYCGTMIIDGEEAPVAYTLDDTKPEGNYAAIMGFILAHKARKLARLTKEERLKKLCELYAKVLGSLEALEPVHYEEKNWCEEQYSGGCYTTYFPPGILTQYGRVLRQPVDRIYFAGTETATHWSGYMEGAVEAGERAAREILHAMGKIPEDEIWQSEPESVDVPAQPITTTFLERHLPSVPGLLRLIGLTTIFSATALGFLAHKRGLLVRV

[3] = biological target: T1, Amine oxidase [flavin-containing] B; experiment: Inhibition of recombinant MAO-B (unknown origin) preincubated for 30 mins followed substrate addition by Amplex Red reagent based fluorescence analysis
[4] = biological target: T2, Acetylcholinesterase (Homo sapiens, UniProt P22303); experiment: Reversible inhibition of AChE (unknown origin) assessed as residual activity at 100 times IC50 incubated for 30 mins by dilution method relative to control
In short: (§2)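 Samples then diluted 100-fold with substrate, giving final inhibitor levels of 0.1× and 1× IC50. Recovered activity measured relative to control; triplicate.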

[5] = biological target: T1, Amine oxidase [flavin-containing] B; experiment: Reversible inhibition of MAO-B (unknown origin) assessed as residual activity at 1 times IC50 incubated for 30 mins by dilution method relative to control; conditions: 0.5 h
[6] = biological target: Cholinesterase (Homo sapiens, UniProt P06276); experiment: Inhibition of recombinant BuChE (unknown origin) using BTCI as substrate at 20 uM preincubated for 30 mins followed by substrate addition by TECAN multiplate reader analysis relative to control
In short: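 Ellman method as for AChE, using butyrylcholinesterase with BTCI as substrate. Enzyme and compound preincubated 30 min at 37 °C in a CO2 incubator, then DTNB and BTCI added; absorbance read at 417 nm. Screening at 20 μM as % inhibition; IC50 for compounds exceeding 50% inhibition at 20 μM. Triplicate.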

[7] = biological target: T1, Amine oxidase [flavin-containing] B; experiment: Reversible inhibition of MAO-B (unknown origin) assessed as residual activity at 10 times IC50 incubated for 30 mins by dilution method relative to control; conditions: 0.5 h
[8] = biological target: T2, Acetylcholinesterase; experiment: Reversible inhibition of AChE (unknown origin) assessed as residual activity at 0.1 times IC50 incubated for 30 mins by dilution method relative to control; in short: as §2
[9] = biological target: T1, Amine oxidase [flavin-containing] B; experiment: Reversible inhibition of MAO-B (unknown origin) assessed as residual activity at 100 times IC50 incubated for 30 mins by dilution method relative to control; conditions: 0.5 h
[10] = test system: SH-SY5Y; experiment: Cytotoxicity against human SH-SY5Y cells assessed as reduction in cell viability at 1 to 25 uM by MTT assay; format: functional, cell-based; conditions: dose 1-25 µM
In short: (§3)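 SH-SY5Y cells (DMEM/F-12 with 10% FBS, 1% horse serum, 1% penicillin) preincubated 24 h with compound at 1, 5 or 25 μM; MTT converted to formazan, solubilised in DMSO, absorbance read at 595 nm; viability expressed as percentage of untreated control.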

[11] = test system: SH-SY5Y; experiment: Cytotoxicity against human SH-SY5Y cells assessed as cell viability at 25 uM by MTT assay relative to control; format: functional; conditions: read-out: Activity; in short: as §3
[12] = test system: SH-SY5Y; experiment: Neuroprotective activity against 6-OHDA-induced cytotoxicity in human SH-SY5Y cells assessed as cell viability at 1 uM incubated for 24 hrs followed by exposure to 6-OHDA by MTT assay relative to control; format: functional; conditions: read-out: Activity; in short: as §1
[13] = test system: SH-SY5Y; experiment: Neuroprotective activity against 6-OHDA-induced cytotoxicity in human SH-SY5Y cells assessed as cell viability at 5 uM incubated for 24 hrs followed by exposure to 6-OHDA by MTT assay relative to control; format: functional; conditions: read-out: Activity; in short: as §1
[14] = test system: SH-SY5Y; experiment: Inhibition of ROS production in human SH-SY5Y cells assessed as intracellular ROS level at 5 uM incubated for 24 hrs by DCF-DA staining based fluorescence analysis relative to control; format: functional
In short: (§4)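 Cultured SH-SY5Y cells exposed to compound (1, 5, 25 μM) for 24 h; intracellular ROS detected with DCF-DA, which is converted to fluorescent 2,7-DCF, read at ex 478/em 518 nm. Inhibition is expressed relative to control. Mean ± SD of triplicate or more independent experiments.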

[15] = test system: SH-SY5Y; experiment: Cytotoxicity against human SH-SY5Y cells assessed as cell viability at 5 uM by MTT assay relative to control; format: functional; conditions: read-out: Activity; in short: as §3
[16] = biological target: Amyloid-beta precursor protein (Homo sapiens) (UniProt P05067); experiment: Inhibition of self-induced amyloid beta (1 to 42 residues) (unknown origin) aggregation assessed as reduction in plaques formation measured after 72 hrs by FE-SEM analysis
In short: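 HFIP-pretreated Aβ1-42 incubated with or without inhibitor for 72 h; samples placed on carbon-coated copper grids, dried 1 h at 37 °C, imaged by FE-SEM. Glycine–NaOH buffer served as blank and Aβ alone as control.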

[17] = test system: SH-SY5Y; experiment: Inhibition of ROS production in human SH-SY5Y cells assessed as intracellular ROS level at 25 uM incubated for 24 hrs by DCF-DA staining based fluorescence analysis relative to control; format: functional; in short: as §4

T2 sequence (P22303 whole entry): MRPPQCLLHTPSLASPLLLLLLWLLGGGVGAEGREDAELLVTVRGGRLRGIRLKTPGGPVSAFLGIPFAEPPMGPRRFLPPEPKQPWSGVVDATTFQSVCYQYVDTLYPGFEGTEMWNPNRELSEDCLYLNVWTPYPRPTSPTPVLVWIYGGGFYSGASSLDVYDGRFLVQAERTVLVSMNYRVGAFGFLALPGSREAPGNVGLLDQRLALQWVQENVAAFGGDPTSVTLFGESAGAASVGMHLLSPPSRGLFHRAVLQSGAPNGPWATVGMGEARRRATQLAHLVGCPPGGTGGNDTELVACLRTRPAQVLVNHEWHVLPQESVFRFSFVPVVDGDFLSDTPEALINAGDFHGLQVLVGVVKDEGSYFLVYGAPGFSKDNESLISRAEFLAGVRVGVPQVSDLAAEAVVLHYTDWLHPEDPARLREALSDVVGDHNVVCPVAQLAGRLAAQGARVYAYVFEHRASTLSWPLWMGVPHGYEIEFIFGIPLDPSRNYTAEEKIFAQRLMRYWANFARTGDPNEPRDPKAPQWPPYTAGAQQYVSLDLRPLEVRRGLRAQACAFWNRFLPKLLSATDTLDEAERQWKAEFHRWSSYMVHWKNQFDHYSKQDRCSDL
Chain of Cholinesterase (P06276 whole entry): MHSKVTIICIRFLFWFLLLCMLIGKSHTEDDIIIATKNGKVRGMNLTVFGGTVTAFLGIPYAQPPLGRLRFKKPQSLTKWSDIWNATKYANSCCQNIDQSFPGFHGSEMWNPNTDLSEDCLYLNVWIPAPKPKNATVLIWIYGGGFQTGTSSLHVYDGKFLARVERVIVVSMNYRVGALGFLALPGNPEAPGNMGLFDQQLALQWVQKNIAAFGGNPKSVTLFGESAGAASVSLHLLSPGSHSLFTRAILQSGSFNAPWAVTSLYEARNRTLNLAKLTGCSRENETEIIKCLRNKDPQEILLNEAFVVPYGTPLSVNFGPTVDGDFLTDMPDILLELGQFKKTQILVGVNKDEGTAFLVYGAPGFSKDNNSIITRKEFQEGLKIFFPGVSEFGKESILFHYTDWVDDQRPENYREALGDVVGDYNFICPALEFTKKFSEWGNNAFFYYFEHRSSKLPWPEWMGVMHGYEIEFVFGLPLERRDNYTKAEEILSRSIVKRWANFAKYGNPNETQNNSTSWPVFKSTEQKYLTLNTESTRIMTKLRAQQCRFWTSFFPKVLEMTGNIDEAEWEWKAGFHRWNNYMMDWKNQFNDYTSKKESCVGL
Chain of Amyloid-beta precursor protein (Homo sapiens) (P05067 whole entry, the tested form may be a part): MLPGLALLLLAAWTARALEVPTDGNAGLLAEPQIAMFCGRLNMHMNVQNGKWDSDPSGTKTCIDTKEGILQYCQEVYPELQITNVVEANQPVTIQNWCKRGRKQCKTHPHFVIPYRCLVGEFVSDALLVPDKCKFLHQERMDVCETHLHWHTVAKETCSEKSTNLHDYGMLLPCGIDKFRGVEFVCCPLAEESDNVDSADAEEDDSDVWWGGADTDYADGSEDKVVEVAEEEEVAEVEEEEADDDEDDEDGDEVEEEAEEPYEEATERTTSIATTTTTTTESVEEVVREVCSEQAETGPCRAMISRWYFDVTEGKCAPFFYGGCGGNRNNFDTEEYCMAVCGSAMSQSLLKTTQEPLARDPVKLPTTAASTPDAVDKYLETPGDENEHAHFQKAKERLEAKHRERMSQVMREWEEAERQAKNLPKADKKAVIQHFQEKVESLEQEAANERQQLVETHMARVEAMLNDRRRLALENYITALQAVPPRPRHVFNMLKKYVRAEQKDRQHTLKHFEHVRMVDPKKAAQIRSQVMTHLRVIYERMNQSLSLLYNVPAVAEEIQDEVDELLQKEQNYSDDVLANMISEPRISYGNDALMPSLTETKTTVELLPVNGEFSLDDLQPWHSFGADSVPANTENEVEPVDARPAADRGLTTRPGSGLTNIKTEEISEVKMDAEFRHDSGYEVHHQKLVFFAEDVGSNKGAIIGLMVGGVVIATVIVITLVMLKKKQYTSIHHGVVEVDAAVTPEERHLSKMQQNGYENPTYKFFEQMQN

## C#CCCCOc1ccc(-c2cc(=O)c3ccccc3o2)cc1CN1CCCCC1
[1]
  viability at 25 µM: 44.1%
[2]
  Activity: 71.4%
[3]
  IC50: 12.3 µM
[4]
  Activity: 17.7%
[5]
  Activity: 50.3%
[6]
  inhibition: 87.9%
[7]
  Activity: 27.8%
[8]
  Activity: 60.6%
[9]
  Activity: 15%
[10]
  Activity: Not toxic
[11]
  viability at 25 µM: 88.3%
[12]
  viability at 1 µM: 55.1%
[13]
  viability at 5 µM: 42.9%
[14]
  inhibition at 5 µM: 44.9%
[15]
  viability at 5 µM: 97.4%
[16]
  inhibition: Active
[17]
  inhibition at 25 µM: 34.8%
